In ChEMBL document CHEMBL4043283, “Discovery and Preclinical Development of IIIM-290, an Orally Active Potent Cyclin-Dependent Kinase Inhibitor” (J Med Chem, 2018):
Active and inactive are the calls of the source. No cut-off for these calls is given here.

Experiments:
MIA PaCa-2 [1] = assay: Growth inhibition of human MIAPaCa2 cells at 10 uM after 48 hrs by MTT assay relative to control; type: functional; conditions: MIA PaCa-2, 48 h, read-out: GI
Summary of the method: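 Single-concentration primary screen at 10 μM by MTT assay. Cells were NCI-sourced cancer lines grown in appropriate medium at 37 °C, 95% humidity, 5% CO2. Growth inhibition is expressed relative to control.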

[2] = biological target: Cyclin-dependent kinase 5/CDK5 activator 1 (Homo sapiens, UniProt Q00535); assay: Inhibition of CDK5/cyclin p25 (unknown origin) after 30 mins in presence of [33P]-gamma-ATP by filter binding assay; type: protein-complex assay
Cyclin-dependent kinase 5/CDK5 activator 1, sequence (Q00535 whole entry): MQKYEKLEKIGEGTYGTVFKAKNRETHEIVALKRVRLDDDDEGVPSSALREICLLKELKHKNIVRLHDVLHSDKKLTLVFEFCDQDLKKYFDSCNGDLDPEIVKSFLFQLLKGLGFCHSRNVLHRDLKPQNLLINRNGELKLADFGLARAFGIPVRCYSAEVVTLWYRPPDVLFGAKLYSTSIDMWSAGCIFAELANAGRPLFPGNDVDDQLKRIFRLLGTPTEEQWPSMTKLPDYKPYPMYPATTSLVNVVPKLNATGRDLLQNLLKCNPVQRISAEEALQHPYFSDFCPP
Cyclin-dependent kinase 5/CDK5 activator 1, sequence (Q15078 whole entry, further chain): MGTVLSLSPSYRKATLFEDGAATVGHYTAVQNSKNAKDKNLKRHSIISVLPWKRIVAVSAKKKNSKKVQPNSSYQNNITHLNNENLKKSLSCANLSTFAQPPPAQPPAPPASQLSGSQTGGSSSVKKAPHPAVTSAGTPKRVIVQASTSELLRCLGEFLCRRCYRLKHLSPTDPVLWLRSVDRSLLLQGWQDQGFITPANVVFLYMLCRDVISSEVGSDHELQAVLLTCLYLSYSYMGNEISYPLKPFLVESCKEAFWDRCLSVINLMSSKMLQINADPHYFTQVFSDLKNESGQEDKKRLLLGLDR

CDK9/Cyclin K = CDK9/Cyclin K (Homo sapiens, UniProt P50750); assay: Inhibition of CDK9/cyclin K (unknown origin) after 30 mins in presence of [33P]-gamma-ATP by filter binding assay; type: protein-complex assay
CDK9/Cyclin K, sequence (P50750 whole entry): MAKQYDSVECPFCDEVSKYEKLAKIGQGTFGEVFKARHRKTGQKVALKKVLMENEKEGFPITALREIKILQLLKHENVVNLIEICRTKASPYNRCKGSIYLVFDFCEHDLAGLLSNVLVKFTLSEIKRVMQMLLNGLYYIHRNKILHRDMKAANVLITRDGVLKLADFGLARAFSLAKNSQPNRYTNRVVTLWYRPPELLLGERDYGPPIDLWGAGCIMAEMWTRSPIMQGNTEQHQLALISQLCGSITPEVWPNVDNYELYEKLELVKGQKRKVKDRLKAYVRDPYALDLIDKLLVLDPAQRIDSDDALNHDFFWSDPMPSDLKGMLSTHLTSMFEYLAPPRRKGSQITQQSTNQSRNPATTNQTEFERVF
CDK9/Cyclin K, sequence (O75909 whole entry, further chain): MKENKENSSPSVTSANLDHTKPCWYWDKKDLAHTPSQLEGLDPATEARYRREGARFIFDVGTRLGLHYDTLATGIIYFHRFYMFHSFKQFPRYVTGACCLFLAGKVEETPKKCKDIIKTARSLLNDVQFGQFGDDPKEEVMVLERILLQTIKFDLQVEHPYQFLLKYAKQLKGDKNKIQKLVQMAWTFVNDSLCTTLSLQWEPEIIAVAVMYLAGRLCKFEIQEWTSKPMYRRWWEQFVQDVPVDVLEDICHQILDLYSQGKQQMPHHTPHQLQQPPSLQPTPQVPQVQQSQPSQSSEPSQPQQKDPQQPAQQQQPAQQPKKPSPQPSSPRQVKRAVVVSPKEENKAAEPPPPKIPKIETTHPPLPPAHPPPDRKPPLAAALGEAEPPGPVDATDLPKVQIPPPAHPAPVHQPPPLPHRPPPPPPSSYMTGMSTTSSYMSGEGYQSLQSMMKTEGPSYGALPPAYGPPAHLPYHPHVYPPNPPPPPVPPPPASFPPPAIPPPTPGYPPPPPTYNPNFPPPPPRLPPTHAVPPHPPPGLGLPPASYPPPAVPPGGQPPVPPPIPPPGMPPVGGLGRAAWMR

[3] = biological target: Serine/threonine-protein kinase ICK (Homo sapiens) (UniProt Q9UPZ9); assay: Inhibition of partial length wild type human ICK expressed in mammalian expression system at 0.5 uM by KINOMEscan method relative to control
Serine/threonine-protein kinase ICK (Homo sapiens), sequence (Q9UPZ9 whole entry): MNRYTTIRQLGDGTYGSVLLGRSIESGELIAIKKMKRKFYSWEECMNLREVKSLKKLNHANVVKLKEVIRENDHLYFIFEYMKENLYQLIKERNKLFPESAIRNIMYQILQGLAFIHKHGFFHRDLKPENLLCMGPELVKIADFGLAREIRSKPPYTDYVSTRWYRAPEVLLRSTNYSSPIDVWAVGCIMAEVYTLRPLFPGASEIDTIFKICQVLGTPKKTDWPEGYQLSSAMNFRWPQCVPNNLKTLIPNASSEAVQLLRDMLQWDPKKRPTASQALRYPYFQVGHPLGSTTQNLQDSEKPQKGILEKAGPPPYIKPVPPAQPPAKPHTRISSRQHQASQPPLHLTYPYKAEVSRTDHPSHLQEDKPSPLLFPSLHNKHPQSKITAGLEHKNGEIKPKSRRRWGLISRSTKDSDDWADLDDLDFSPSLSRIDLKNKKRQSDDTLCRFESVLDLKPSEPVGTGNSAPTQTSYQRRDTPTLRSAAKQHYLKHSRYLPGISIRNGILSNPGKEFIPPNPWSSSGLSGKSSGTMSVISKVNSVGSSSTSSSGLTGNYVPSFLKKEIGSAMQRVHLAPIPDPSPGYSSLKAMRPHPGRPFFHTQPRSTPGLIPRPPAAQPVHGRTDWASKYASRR
Summary of the method: (§1)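 Competition binding screen (KINOMEscan) at 0.5 μM; primary binding read out as % of control, lower values indicating stronger interaction.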

[4] = biological target: PRKCE (protein kinase C epsilon) (Homo sapiens, UniProt Q02156); assay: Inhibition of partial length wild type human PRKCE expressed in mammalian expression system at 0.5 uM by KINOMEscan method relative to control; summary of the method: as §1
PRKCE (protein kinase C epsilon), sequence (Q02156 whole entry): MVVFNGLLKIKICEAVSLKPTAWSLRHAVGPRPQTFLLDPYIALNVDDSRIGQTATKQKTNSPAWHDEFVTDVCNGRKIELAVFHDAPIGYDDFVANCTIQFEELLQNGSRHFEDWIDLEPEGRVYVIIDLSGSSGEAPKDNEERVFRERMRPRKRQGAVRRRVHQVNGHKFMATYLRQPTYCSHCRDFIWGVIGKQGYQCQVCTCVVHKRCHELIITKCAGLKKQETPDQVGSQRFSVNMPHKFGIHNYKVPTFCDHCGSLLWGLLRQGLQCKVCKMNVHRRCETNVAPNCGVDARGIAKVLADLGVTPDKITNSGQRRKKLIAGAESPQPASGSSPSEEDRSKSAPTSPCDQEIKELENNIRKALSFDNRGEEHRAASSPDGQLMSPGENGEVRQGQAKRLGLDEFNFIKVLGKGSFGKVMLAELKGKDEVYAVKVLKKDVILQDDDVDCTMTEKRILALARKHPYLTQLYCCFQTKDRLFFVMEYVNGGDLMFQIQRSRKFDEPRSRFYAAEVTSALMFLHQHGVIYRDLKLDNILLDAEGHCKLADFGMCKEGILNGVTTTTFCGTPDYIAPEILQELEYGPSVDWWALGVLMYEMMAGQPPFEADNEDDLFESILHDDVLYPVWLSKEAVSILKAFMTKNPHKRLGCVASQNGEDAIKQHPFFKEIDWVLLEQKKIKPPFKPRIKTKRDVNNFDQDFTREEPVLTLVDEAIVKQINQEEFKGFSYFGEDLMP

DU-145 = assay: Growth inhibition of human DU145 cells after 48 hrs by MTT assay; type: functional; conditions: DU-145, 48 h
Summary of the method: (§2)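 Cancer cell lines sourced from the National Cancer Institute (USA). Cells kept in appropriate growth medium at 37 °C, 95% humidity, 5% CO2. Antiproliferation read by tetrazolium (MTT) assay. GI50 values were determined only for compounds selected after an initial single-concentration screen.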

OVCAR-4 = assay: Growth inhibition of human OVCAR4 cells after 48 hrs by MTT assay; type: functional; conditions: OVCAR-4, 48 h; summary of the method: as §2
OVCAR-5 = assay: Growth inhibition of human OVCAR5 cells after 48 hrs by MTT assay; type: functional; conditions: OVCAR-5, 48 h; summary of the method: as §2
HOP-92 = assay: Growth inhibition of human HOP92 cells after 48 hrs by MTT assay; type: functional; conditions: HOP-92, 48 h; summary of the method: as §2
MIA PaCa-2 [5] = assay: Induction of apoptosis in human MIAPaCa2 cells at 1.5 uM after 24 hrs by propidium iodide staining-based flow cytometric method relative to control; type: functional
MIA PaCa-2 [6] = assay: Induction of apoptosis in human MIAPaCa2 cells assessed as chromatin condensation in nuclei after 24 hrs by scanning electron microscopy; type: functional, cell-based
Summary of the method: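 Cells exposed to different compound concentrations for 24 h on coverslips, fixed in 2.5% glutaraldehyde in 0.1 M phosphate buffer pH 7.2 (4 °C, 24 h), postfixed in 1% OsO4 4 h, ethanol-dehydrated, critical-point dried with HMDS, gold-coated, imaged at 20 kV.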

[7] = Chemical stability of compound in SIF at pH 6.8 assessed as parent compound remaining after 8 hrs by HPLC method; type: physicochemical; conditions: read-out: Stability
[8] = Metabolic stability in mouse plasma assessed as parent compound remaining after 8 hrs by HPLC method; type: ADME, cell-free; conditions: read-out: Stability
[9] = Protein binding in mouse plasma at 3 uM after 5 hrs by equilibrium dialysis method; type: ADME, cell-free; conditions: read-out: PPB (converted)
Cytochrome P450 2C9 [10] = biological target: T1, Cytochrome P450 2C9 (Homo sapiens, UniProt P11712); assay: Inhibition of human CYP2C9 using fluorogenic substrate preincubated with co-factor for 10 mins followed by enzyme-substrate addition by fluorometric method; type: ADME
T1 sequence (P11712 whole entry): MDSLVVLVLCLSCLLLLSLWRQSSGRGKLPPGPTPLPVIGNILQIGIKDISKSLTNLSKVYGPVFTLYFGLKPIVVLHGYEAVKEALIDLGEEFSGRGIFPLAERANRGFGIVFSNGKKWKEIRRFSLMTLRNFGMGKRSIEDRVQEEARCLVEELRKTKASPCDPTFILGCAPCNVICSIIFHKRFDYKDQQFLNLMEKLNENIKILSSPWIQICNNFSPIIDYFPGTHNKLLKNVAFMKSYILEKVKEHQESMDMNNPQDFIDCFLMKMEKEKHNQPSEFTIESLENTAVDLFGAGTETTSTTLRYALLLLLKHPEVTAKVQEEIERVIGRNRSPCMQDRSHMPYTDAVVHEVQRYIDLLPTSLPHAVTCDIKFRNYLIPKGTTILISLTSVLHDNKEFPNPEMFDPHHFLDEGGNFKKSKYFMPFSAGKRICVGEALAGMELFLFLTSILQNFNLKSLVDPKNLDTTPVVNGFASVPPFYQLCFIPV
Summary of the method: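 Cofactor plus test item or vehicle, in triplicate, preincubated 10 min at 37 °C; prewarmed enzyme–substrate mix added and incubated at 37 °C with shaking. Quench: acetonitrile (CYP2C19, CYP3A4) or 0.25 M Tris in 60% methanol (CYP2C9, CYP2D6). Metabolite fluorescence read; % inhibition computed against enzyme controls and enzyme-free blanks.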

[11] = Intrinsic clearance in rat liver microsomes assessed per mg of protein at 100 uM after 30 mins by LC-MS/MS analysis; type: ADME, microsome; conditions: read-out: CLH
[12] = Half life in mouse hepatocytes at 3 uM after 180 mins by LC-MS/MS analysis; type: ADME, cell-based, Hepatocyte
[13] = Half life in rat liver S9 fraction preincubated for 5 mins followed by NADPH addition measured after 30 mins by LC-MS/MS analysis; type: ADME, tissue-based
Summary of the method: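 Parent loss followed over time to give half-life, with NADPH as cofactor for microsomal phase I metabolism.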

[14] = AUC (0 to t) in BALB/c mouse at 1 mg/kg, iv by LC-MS/MS analysis; type: ADME, organism-based; conditions: in vivo
[15] = Half life in BALB/c mouse at 3 mg/kg, po by LC-MS/MS analysis; type: ADME, organism-based; conditions: in vivo
[16] = AUC in BALB/c mouse at 3 mg/kg, po by LC-MS/MS analysis; type: ADME, organism-based; conditions: in vivo
[17] = Pancreas to plasma partition coefficient, Kp of the compound in BALB/c mouse at 30 mg/kg, po measured at 1 hr; type: ADME, organism-based; conditions: pancreas and plasma
Ehrlich = assay: Antitumor activity against Swiss mouse EAC allografted in Swiss albino mouse assessed as tumor growth inhibition at 100 mg/kg, po administered for 9 day measured on day 13 relative to control; type: functional; conditions: read-out: TGI
Mus musculus = assay: Toxicity in CD1 nude mouse xenografted with human MIAPaCa2 cells assessed as mortality at 50 mg/kg, po qd administered on day 10 to 25 post tumor inoculation; type: organism-based; conditions: in vivo
HCT-116 = assay: Antitumor activity against human HCT116 cells xenografted in CD1 nude mouse assessed as tumor growth inhibition at 25 mg/kg, po qd administered on day 10 to 25 post tumor inoculation; type: functional, organism-based
CYP3A4 = CYP3A4 (Homo sapiens, UniProt P08684); assay: Inhibition of human CYP3A4 at 2 uM using fluorogenic substrate after 5 mins by fluorometric method relative to control; type: ADME; conditions: probe fluorogenic substrate
CYP3A4, sequence (P08684 whole entry): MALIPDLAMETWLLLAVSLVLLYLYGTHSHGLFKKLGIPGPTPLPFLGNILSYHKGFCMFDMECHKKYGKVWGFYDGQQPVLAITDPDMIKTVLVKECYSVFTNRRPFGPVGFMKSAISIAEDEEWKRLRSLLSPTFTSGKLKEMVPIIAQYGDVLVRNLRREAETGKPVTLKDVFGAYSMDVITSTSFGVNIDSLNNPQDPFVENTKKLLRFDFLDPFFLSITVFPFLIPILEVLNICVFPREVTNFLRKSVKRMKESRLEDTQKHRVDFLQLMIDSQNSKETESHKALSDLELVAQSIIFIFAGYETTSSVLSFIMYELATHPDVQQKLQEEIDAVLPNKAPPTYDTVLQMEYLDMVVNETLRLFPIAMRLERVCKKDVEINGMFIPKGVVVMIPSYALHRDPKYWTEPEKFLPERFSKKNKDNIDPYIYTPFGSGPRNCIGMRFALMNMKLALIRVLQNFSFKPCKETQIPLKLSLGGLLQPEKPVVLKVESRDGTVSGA

Cytochrome P450 2C9 [18] = biological target: T1, Cytochrome P450 2C9; assay: Time-dependent inhibition of human CYP2C9 at 2 uM using fluorogenic substrate by fluorometric method; type: ADME
[19] = Apparent permeability across apical to basolateral side in human Caco2 cells after 90 mins by LC-MS/MS analysis; type: ADME, cell-based; conditions: Caco-2
Summary of the method: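 Caco-2 monolayers were grown for 21 days. Test compound in HBSS containing 10 mM HEPES was added to the apical chamber, and samples were taken from both the apical and basolateral chambers.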

Salmonella typhimurium [20] = assay: Mutagenicity in Salmonella typhimurium TA1537 at 50 ug/plate in presence of liver S9 fraction by Ames test; type: toxicity; conditions: salmonella enterica subsp. enterica serovar typhimurium
Salmonella typhimurium [21] = assay: Mutagenicity in Salmonella typhimurium TA1535 at 50 ug/plate in absence of liver S9 fraction by Ames test; type: toxicity; conditions: salmonella enterica subsp. enterica serovar typhimurium
PBL [22] = assay: Genotoxicity in human PBL at 0.125 to 2 ug/ml in presence of cytokinesis blocking agent cytochalasin B and liver S9 fraction by micronucleus test; type: toxicity, cell-based
PBL [23] = assay: Genotoxicity in human PBL at 0.125 to 2 ug/ml in presence of cytokinesis blocking agent cytochalasin B and absence of liver S9 fraction by micronucleus test; type: toxicity, cell-based
[24] = Acute toxicity in po dosed Wistar rat assessed as mortality; type: organism-based; conditions: in vivo

## CN1CC[C@H](c2c(O)cc(O)c3c(=O)cc(/C=C/c4c(Cl)cccc4Cl)oc23)[C@H](O)C1
MIA PaCa-2 [1]
  inhibition of growth at 10 µM: 88%
[2]
  IC50: 15.5 nM
CDK9/Cyclin K
  IC50: 412 nM
[3]
  inhibition: > 98%
[4]
  inhibition at 0.5 µM: > 98%
DU-145
  GI50: 5 µM
OVCAR-4
  GI50: 9 µM
OVCAR-5
  GI50: 7 µM
HOP-92
  GI50: 3000 nM
MIA PaCa-2 [5]
  Activity: 1.9%
MIA PaCa-2 [6]
  Activity: Active
[7]
  remaining at 8 h: 100%
[8]
  remaining at 8 h: 94%
[9]
  fraction unbound at 5 h, 3 µM: 0.028
Cytochrome P450 2C9 [10]
  IC50: > 20 µM
[11]
  microsomal CLint at 100 µM: < 13 µL/min/mg
[12]
  half-life at 3 µM: 186 min
[13]
  half-life: 31 min
[14]
  AUC(0-t): 0.525 µM·h
[15]
  half-life: 185 min
[16]
  AUC: 0.643 µM·h
[17]
  Kp at 1 h: 24.4
Ehrlich
  inhibition in vivo at 100 mg/kg: 39%
Mus musculus
  Activity: Non-Toxic
HCT-116
  TGI: inactive
CYP3A4
  inhibition at 5 min, 2 µM: 30%
Cytochrome P450 2C9 [18]
  TDI: Not Active
[19]
  Papp A→B at 1.5 h: 2.1 ×10⁻⁶ cm/s
Salmonella typhimurium [20]
  Activity: Non-Toxic
Salmonella typhimurium [21]
  Activity: Non-Toxic
PBL [22]
  Activity: Non-Toxic
PBL [23]
  Activity: Non-Toxic
[24]
  LD50: 1000 mg/kg
